Measurements: PubChem BioAssay AID651999 (Sanford-Burnham Center for Chemical Genomics, 2013)
In all, about 360,000 compounds went through this assay and about 1,400 (0.39%) were called active. The entries come from a sample that favours actives as a whole. A number with no mark means an inactive call.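 Rule for the calls: active = pattern-corrected inhibition above about 35%, with an unprinted fluorescence ratio check between 0.5 and 1.5 (limit read from the data, passing the limit was not always enough); inactive = the rest.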

The molecules below were run against COP9 signalosome complex subunit 5 (Homo sapiens) (UniProt Q92905) (assay: inhibitors of CSN-mediated cullin deneddylation, primary screen, biochemical, fluorescence polarization, uHTS (AID 651999;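 note: 0% = enzyme with substrate and 100% = substrate without enzyme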)). Conditions: Purified CSN, SCF-Nedd8-OG deneddylation, at 12.5 µM, active compounds read high.
COP9 signalosome complex subunit 5 (Homo sapiens), sequence (Q92905 whole entry, looked up, one chain of several): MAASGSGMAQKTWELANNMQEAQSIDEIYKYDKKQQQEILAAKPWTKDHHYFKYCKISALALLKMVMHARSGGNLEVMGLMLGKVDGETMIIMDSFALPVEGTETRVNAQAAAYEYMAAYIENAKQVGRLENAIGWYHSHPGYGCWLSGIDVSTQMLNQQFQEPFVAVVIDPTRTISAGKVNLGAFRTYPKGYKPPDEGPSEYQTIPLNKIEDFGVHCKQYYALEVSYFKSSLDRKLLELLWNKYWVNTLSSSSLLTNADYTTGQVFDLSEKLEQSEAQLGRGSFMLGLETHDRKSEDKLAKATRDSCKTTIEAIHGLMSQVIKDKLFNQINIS
Outline: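 Test system: purified human Csn5 enzyme expressed in HEK293T cells. Amount: 0.24 nM enzyme. Reagent: SCFSkp2-Nedd8OG substrate at 10 nM final. Schedule: 90 min incubation of compound, enzyme and substrate at room temperature. Detection: fluorescence polarization. Read-out: % inhibition of substrate cleavage by Csn5.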

Structure (SMILES)	inhibition
C#CCOCCOCCOCCNc1nc(N2CCN(C(=O)C(Cc3ccc(O)cc3)n3cc(C(N)CC(C)C)nn3)CC2)nc(N2CCN(C(=O)C(Cc3ccc(O)cc3)n3cc(C(N)C(C)CC)nn3)CC2)n1 (centres undefined)	0.38%
Cc1sc2ncnc(SCC(=O)Nc3ccc(CN4CCCC4)cc3)c2c1C	108% (active)
CCCC/C(C)=N/NC(=O)NC1CCCCC1	-3.54%
Nc1c(-c2ccc(F)cc2)cnc2ncnn12	2.66%
CN(CC(=O)NC1CCCCC1)S(=O)(=O)c1cccc2cccnc12	-6.5%
O=S(=O)(Nc1ccc2ccccc2c1)N1CCCCC1	-1.67%
COc1ccc(C2OCC3(CO2)SC(=O)NC3=O)cc1OC (centres undefined)	-7.79%
C/C(CC(=O)N1CCN(C=O)CC1)=N\NC(=O)c1ccc(Br)cc1	-6.38%
CC1(C)O[C@H]2CC(=O)OCC23[C@H]2CC[C@@]4(C)[C@H](c5ccoc5)OC(=O)[C@H]5O[C@]54[C@]2(C)C(=O)C[C@@H]13 (some centres undefined)	-1.16%
Cc1cccc(-c2cnc(C(O)c3cc(C)cc(C)c3)[nH]2)c1 (centres undefined)	-2.61%
Cc1sc2ncnc(SCC(=O)NC3CCS(=O)(=O)C3)c2c1C (centres undefined)	-1.73%
CCOC(=O)C1CCN(C(=O)CC2C(=O)N(Cc3ccccc3)C(C)c3nc4ccccc4n32)CC1 (centres undefined)	4.78%
CC(=O)Nc1cc(-c2ccc(N3CCN(C)CC3)cc2)cn2c(-c3ccc(F)cc3)cnc12	9.21%
CCc1c(O)nc(SCC(=O)Nc2ccccc2)n(C(C)CC)c1=O (centres undefined)	2.98%
Cc1ccc(CNS(=O)(=O)c2ccc3c(c2)N(C)CCO3)cc1	-2.61%
COc1cc(CN(C)Cc2nc3cc(C(F)(F)F)ccc3c(=O)[nH]2)ccc1OC(F)F	5.3%
CNS(=O)(=O)c1ccc(N2CCCC2=O)c([N+](=O)[O-])c1	-1.32%
COc1ccc(CCNC2=CC(=O)CC(C)(C)C2)cc1	-5.48%
O=C(NCCCO)/C(=C\C=C\c1ccccc1)NC(=O)c1ccccc1Cl	-3.06%
CCN(CC(=O)NCC(=O)Nc1cccc(C)c1C)Cc1ccccc1	1.96%
CC(C)C1CC2=C(C(=O)OC(C)(C)O2)C(c2ccc(F)cc2)O1 (centres undefined)	2.3%
Cc1cccc(N2C(=O)SC(SC(=Nc3ccccc3)Nc3ccccc3)C2=O)c1 (centres undefined)	-2.12%

Structure (SMILES)	inhibition
CC1(C)CC(=O)C2=C(C1)NCN(CCCN1CCOCC1)C2	-5.59%
COc1ccc(OC)c(CNC(=O)CCc2nc(-c3cccs3)no2)c1	2.31%
CNC(=O)/C(C#N)=C/c1c(F)cccc1Cl	-0.2%
Cc1cc(F)ccc1S(=O)(=O)Nc1ncnc2scc(-c3ccc(F)cc3)c12	0.77%
C/C(=N/NS(=O)(=O)c1ccccc1)c1ccc(NC(=O)C(F)(F)F)cc1	-3.71%
CC1(C2CC2)NC(=O)N(CC(=O)N2CCN(c3ccccc3F)CC2)C1=O (centres undefined)	-0.85%
Cc1ccc(CC2C(=O)N(c3ccc(F)cc3)C(=O)C2C)cc1 (centres undefined)	-0.88%
O=C(Cc1ccccc1)Nc1c(C(=O)N2CCCCCC2)cnn1-c1ccccc1	-1.5%
COc1ccc(C)cc1NC(=O)c1cc(-c2ccccc2)nc2c1cnn2C(C)C	-2.82%
O=C(Oc1c(-c2ccco2)oc2ccccc2c1=O)c1cccnc1	-1.72%
Cc1cc(C(=O)CCC(=O)NNC(=O)c2ccccc2O)c(C)s1	36.4% (active)
CC1(C)C2CCC1(CS(=O)(=O)NCCc1c[nH]c3ccccc13)C(=O)C2 (centres undefined)	-3.93%
CC1=CC(=NNS(=O)(=O)c2ccc([N+](=O)[O-])cc2)CC(C)(C)C1	8.55%
COc1ccc(C2=Nc3ccccc3NC(=O)C2N(C(=O)c2cc3ccccc3[nH]2)c2ccccc2)cc1 (centres undefined)	1.01%
Cc1cc(N(C)C)cc(C)[n+]1[O-]	-2.98%
CCCSc1nc2sc3c(c2c(=O)n1-c1ccc(OC)cc1)CCN(C)C3	7.27%
Cc1ccc(Cc2cnc(N)s2)o1	36.5% (active)
Cc1ccc(C(=O)O)cc1-c1ccc(/C=C2\SC(=O)N(CC(=O)Nc3ccc4c(c3)OCO4)C2=O)o1	102% (active)
CCCn1c(C)cc(-c2csc(NC(=O)CCc3nc4ccccc4c(=O)[nH]3)n2)c1C	5.04%
CCC(C)NC(=O)N[C@@H](CCSC)C(=O)O (some centres undefined)	-1.26%
Nc1nnc2c(C(F)(F)F)nc3ccccc3n12	0.57%
COc1ccc(CN2CN(C3CCCC3)CSC2=S)cc1	-9.41%

Structure (SMILES)	inhibition
O=C(COc1ccc(S(=O)(=O)N2CCCCC2)cc1)NCc1ccccn1	-4.23%
CN1CCN(c2ccc(S(=O)(=O)N3CCOCC3)cc2NC(=O)CCc2ccccc2)CC1	2.64%
COc1cccc(C(O)c2ncc(-c3ccc4ccccc4c3)[nH]2)c1 (centres undefined)	-4.1%
O=C(COC(=O)c1cc(=O)[nH]c2ccccc12)Nc1nc(-c2cccc(Br)c2)cs1	3.39%
CCN1/C(=C\c2ccc3ccccc3[n+]2CC)Sc2cc(C)ccc21	62.2% (active)
COc1ccc(NC(=O)CSc2nc3ccccc3c(=O)n2C)cc1	81.7% (active)
O=C(NCc1ccncc1)C(=O)NCc1ccco1	-6.34%
CCCNC(=O)c1ccc(N2CCC3(CC2)CC(c2cccc(Br)c2)=NO3)c(NC(=O)c2ccco2)c1	-1.32%
CCCN(CC1CC1)C(=S)NC(=O)c1ccccc1Br	-6.61%
Cc1cc(NS(=O)(=O)c2ccc(NC(=O)c3cccc(OC(F)F)c3)cc2)nc(C)n1	2.76%
CCOC(=O)[C@]12CCCC=C1N(CCC1=CCCCC1)C(=O)[C@H](CC(=O)N1CCN(C(=O)c3ccco3)CC1)C2	-3.01%
O=C(COc1ccc2c(C(F)(F)F)cc(=O)oc2c1)Nc1ccc2c(c1)OCCO2	187% (active)
OC[C@@H]1CN(Cc2cccs2)C[C@H](n2cnc3c(Nc4ccccc4)ncnc32)O1	1.6%
Cc1cc2nc(-c3ccco3)c(Cc3cccc(F)c3)n2c(C)c1Br	38.5% (active)
CCCCCCCC1(C)NC(=O)N(CC(=O)Nc2cc(C)on2)C1=O (centres undefined)	-7.92%
CC(C)N1CCC(NC(=O)Nc2ccccc2)CC1	-2.66%
COc1ccc(CCc2nc(-c3cccs3)no2)cc1	1.58%
N#Cc1cc([N+](=O)[O-])ccc1Oc1cccc(/C=N/NC(=O)c2ccc(Cl)cc2)c1	1.22%
CSCCC(NS(=O)(=O)c1ccc(C)cc1)C(=O)N(C)CC(=O)Nc1ccccc1Br (centres undefined)	1.95%
CC(NC(=O)C(=O)N/N=C/c1ccc(Cl)cc1)c1ccccc1 (centres undefined)	-2.35%
CCOc1ccc(/C=C(/NC(=O)c2ccccc2)C(=O)NCCC(=O)O)cc1	-10.6%
CC(Oc1ccc(-c2ccccc2)c(F)c1)c1ccn(S(=O)(=O)c2cccc3ccccc23)n1 (centres undefined)	3.61%

Structure (SMILES)	inhibition
CC[n+]1cc(C)ccc1/C=C/c1ccc(N(C)C)cc1	35.4% (active)
COCCCn1c(C(=O)NC2CCCCC2)cc2c(=O)n3cccc(C)c3nc21	-3.61%
CCCC(=O)n1nc(NCc2ccc(OC)cc2)nc1NCc1ccc(OC)cc1	0.03%
CCC(C)(C)n1nnnc1CN1CCN(c2nc3ccc(C)cc3cc2C#N)CC1	1.36%
CN1CCNC(=O)C1CC(=O)N1CC=C(c2ccc(F)cc2)CC1 (centres undefined)	-1.53%
CC1O[C@H](OC2C(COC3OC(CO)C(O)[C@H](O)C3O)OC(OC3CC[C@]4(C)C(CC[C@@]5(C)[C@@H]4C=C[C@]46OC[C@@]7(CCC(C)(C)C[C@H]74)C(O)C[C@@]56C)C3(C)C)C(O)C2O)C(O)C(O)C1O (some centres undefined)	-2.09%
COC(=O)c1cc(NC(=O)CC2C(=O)NCCN2C(=O)c2ccc(F)cc2)cc(C(=O)OC)c1 (centres undefined)	0.24%
O=C(COC(=O)C1CCCCC1)Nc1ccc([N+](=O)[O-])cc1	-5.15%
CS(=O)(=O)c1ccc2c(c1)SC1=NC(=O)/C(=C/c3ccco3)C(=N)N12	58.8% (active)
Cc1ccc(-n2nc3ccc(NC(=O)/C=C/c4ccco4)cc3n2)cc1C	62.3% (active)
C=CCn1c(=S)[nH]c2scc(-c3ccco3)c2c1=O	35.8% (active)
Cc1cc(Br)cn2c(Cc3ccsc3)c(-c3ccc(C#N)cc3)nc12	77.2% (active)
N#Cc1c(NC(=O)CCCN2C(=O)c3ccccc3C2=O)oc(-c2ccccc2)c1-c1ccccc1	-3.56%
COc1cc(/C=C(\C#N)c2nc3c(s2)CC(C)CC3)ccc1O (centres undefined)	82% (active)
COc1ccc(NC(=O)CC2SC(N3CCCCC3)=NC2=O)cc1OC (centres undefined)	0.22%
CC1CC(C)CN(S(=O)(=O)c2cccc3nonc23)C1 (centres undefined)	0.47%
Cn1c(=O)[nH]c2c(c(C(=O)O)nn2C)c1=O	-1.75%
Cc1nonc1OCCn1nnnc1N	-0.98%
O=C(O[C@H]1[C@H](Cc2ccccc2)NS(=O)(=O)[C@H]2C[C@@H]3C=C[C@]12O3)c1ccc([N+](=O)[O-])cc1	0.94%
COC(=O)c1c(-c2cccs2)csc1NC(=O)CSc1ncnc2sc(C)c(C)c12	-5.37%
COc1ccc(NS(=O)(=O)c2ccc(C)c(C(=O)N(C)Cc3ccc(OC)cc3OC)c2)cc1	157% (active)
CC(C)(C)C1C/C(=C/c2ccco2)C(=O)/C(=C/c2ccco2)C1 (centres undefined)	41.2% (active)

Structure (SMILES)	inhibition
O=C(NCCc1ccccc1)C(=O)NCC1OCCN1S(=O)(=O)c1cccs1 (centres undefined)	0%
CCOC(=O)C1CCCN(CCSc2ccc(C)cc2)C1 (centres undefined)	-0.91%
C=CC(=O)Nc1ccc(Nc2ccnc(Nc3ccc(N4CCN(C)CC4)cc3)n2)cc1	103% (active)
Cc1ccccc1C(=O)NNC(=O)CN1C(=O)c2ccccc2C1=O	6.43%
O=C(CCC(=O)N1CCCC1)Nc1ccc([N+](=O)[O-])cc1	-2.97%
CCc1nc2ccc(C(=O)N(C)CCN(C)C)cn2c1N(CC)CCOC	-0.82%
Cc1cccc(N(C)C(=O)CN2C(=O)COc3ccc(S(=O)(=O)N4CCCCCC4)cc32)c1	-4.61%
O=C(Nc1cccnc1)c1cc2cc(Br)ccc2oc1=O	5.43%
COC(=O)[C@@]12C[C@@H](CC(=O)NCc3cccc(C(F)(F)F)c3)C(=O)N(Cc3ccco3)C1=CCC(C)(C)C2	1.26%
COc1cccc2c1C(=O)c1c(O)c3c(c(O)c1C2=O)CC(O)(C(C)=NNC(=O)c1ccc(Cl)c(Cl)c1)CC3OC1CC(N)C(O)C(C)O1 (centres undefined)	-72.5%
CCOc1ccc(NS(=O)(=O)c2ccc(C)c(C(N)=O)c2)cc1	8.11%
Cc1cccn2c(=O)c3cc(C(=O)NC4CCCCC4)sc3nc12	38.6% (active)
O=C(O)C(c1ccccc1)N1C(=O)/C(=C\c2ccc(-c3cccc(Cl)c3)o2)SC1=S (centres undefined)	93.7% (active)
COc1ccc2[nH]c3c(C)c4cc[n+](C)cc4c(C)c3c2c1	102% (active)
COc1ccc(S(=O)(=O)N2CCN(CC(=O)N3c4ccccc4CC3C)CC2)cc1OC (centres undefined)	18.4%
Cc1noc(NS(=O)(=O)c2ccc(N3CC(O)=C(c4ccccc4)C3=N)cc2)c1C	2.49%
CCCNC(=O)C(=O)Nc1cc2c3c(c1)CCC(=O)N3CCC2	-1.23%
O=C(CCN1C(=O)/C(=C/c2cccs2)SC1=S)NNC(=O)c1cccc(O)c1	51.4% (active)
O=C(Nc1ccc(N2CCN(C(=O)c3cccs3)CC2)cc1)c1cccnc1Cl	-0.71%
COc1ccc(NC2=CC(=S)NC(C)(C)C2)cc1	42.9% (active)
O=C(CN1CCN(c2ncc(C(F)(F)F)cc2Cl)CC1)Nc1ccc2c(c1)OCO2	4.43%
